# This is a sample that favours compounds with a hit; in the whole collection about 2.6% have one here.
# MEKK3 PB1 HTS = MEKK3-MEK5 PB1 interaction, increase or decrease | Q99759 | bead-based flow cytometry, Alexa488-MEK5 binding to MEKK3; actives lie on both sides; 0 = blocked by unlabeled MEK5, 100 = vehicle | binding response (% of control), % at 10 µM | hit rate 1.4% among 290,000 | AID 1529;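 active means binding response more than 3 SD above or below the average of its plate-row segment, actives on both sides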;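 further: Alexa488 bead fluorescence after subtracting the streptavidin-only scavenger bead signal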
# Target sequence (Q99759 whole entry, looked up): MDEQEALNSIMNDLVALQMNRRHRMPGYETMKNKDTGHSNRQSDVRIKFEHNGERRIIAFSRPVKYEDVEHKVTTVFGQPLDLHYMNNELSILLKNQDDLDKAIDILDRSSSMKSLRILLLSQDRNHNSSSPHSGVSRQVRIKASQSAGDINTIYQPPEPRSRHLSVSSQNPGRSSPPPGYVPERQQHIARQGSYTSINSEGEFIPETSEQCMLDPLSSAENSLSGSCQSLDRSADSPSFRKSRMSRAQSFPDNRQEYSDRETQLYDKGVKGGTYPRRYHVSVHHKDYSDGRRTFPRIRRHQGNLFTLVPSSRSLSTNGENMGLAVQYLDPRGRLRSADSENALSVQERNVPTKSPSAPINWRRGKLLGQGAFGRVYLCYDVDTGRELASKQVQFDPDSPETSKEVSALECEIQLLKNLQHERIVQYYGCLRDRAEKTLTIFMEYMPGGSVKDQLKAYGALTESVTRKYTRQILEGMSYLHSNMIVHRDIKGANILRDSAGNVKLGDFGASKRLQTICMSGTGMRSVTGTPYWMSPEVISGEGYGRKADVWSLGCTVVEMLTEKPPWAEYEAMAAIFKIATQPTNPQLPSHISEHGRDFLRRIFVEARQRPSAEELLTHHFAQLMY
# MEKK2wt PB1 HTS = raises or lowers MEK5 binding to wildtype human MEKK2 PB1 domain | Q9Y2U5 | bead flow cytometry, Alexa488-MEK5 binding to MEKK2 WT; actives lie on both sides | hit rate 1.1% among 290,000 | binding response (% of control), % at 10 µM; in the data active means binding response below about 67% or above about 130%
# MEKK2mut PB1 HTS = signal of MEK5 binding to mutant human MEKK2 PB1 domain. bead flow cytometry, Alexa488-MEK5 binding to MEKK2 mutant. percent response, % at 10 µM. hit rate 0.35% among 290,000. AID 1530; in the data active means percent response above about 24%, passing the limit was not always enough
# Lipid droplet = hepatic lipid droplet formation modulation; AML12 mouse hepatocytes, oleate lipid droplets, BODIPY imaging; inhibition, % at 6.5 µM; hit rate 0.4% among 240,000;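 active means lipid droplet intensity inhibited by at least 50%, with more than 500 cells counted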
#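 Material – mouse AML12 hepatocyte cell line, fixed after treatment · Compound dosing – one dose, 6.5 µM compound · Times – compound with oleate, overnight · Measured by – Image-based BODIPY and DAPI two-channel analysis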
# MEKK2wt confirm = raises or lowers MEK5 binding to wildtype human MEKK2, retest; shares compounds with MEKK3 PB1 HTS; bead flow cytometry, Alexa488-MEK5 binding to MEKK2 WT; actives lie on both sides; binding response (% of control), % at 10 µM; hit rate 2.4% among 5,900; in the data active means binding response below about 16% or above about 210%; inactive means in between
# MEKK2mut confirm = signal of MEK5 binding to mutant human MEKK2, retest; shares compounds with MEKK3 PB1 HTS; bead flow cytometry, Alexa488-MEK5 binding to MEKK2 mutant; percent response, % at 10 µM; hit rate 2% among 5,900; AID 1893; in the data active means percent response mostly above about 71%, no sharp cut-off; inactive means mostly below about 38%;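 further: higher means compound restores mutant binding toward wildtype level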
# MEKK3-MEK5 inh = MEKK3-MEK5 PB1 inhibition, single concentration confirmation; shares compounds with MEKK3 PB1 HTS; bead flow cytometry, Alexa488-MEK5 binding to MEKK3; stronger effect = lower value; binding response (% of control), % at 10 µM; hit rate 1.8% among 5,900;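 active means binding response below 72% of control, or above a set upper limit, though filed actives all read lower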
# Numbers stand for hits; – = inactive; · = no result shown; [ ] = remark or other dose.
SMILES,MEKK3 PB1 HTS,MEKK2wt PB1 HTS,MEKK2mut PB1 HTS,Lipid droplet,MEKK2wt confirm,MEKK2mut confirm,MEKK3-MEK5 inh
Cc1nn(C(C)C(=O)NCCc2ccccc2)c(=O)c2cc3occc3n12 (configuration not stated),–,–,–,–,·,·,·
CCN(CC)S(=O)(=O)c1ccc(N2CCCC2)c(NC(=O)C2CCCCC2)c1,–,–,–,–,·,·,·
Cc1sc2nc(SCC(=O)N3CCOCC3)[nH]c(=O)c2c1-c1ccccc1,–,–,–,–,·,·,·
CCn1c(=O)n(CC)c2cc(S(N)(=O)=O)ccc21,–,–,–,·,·,·,·
COc1ccc(C(=O)NCc2nnc(SCC(=O)Nc3ccccc3OC)n2C)cc1,–,–,–,–,·,·,·
Fc1ccc(CSc2ncnc3scc(-c4ccccc4)c23)cc1,–,–,52,–,–,–,–
CCOC(=O)Cc1csc(N/N=C\c2ccc(N(C)C)cc2)n1,–,–,–,–,·,·,·
CN(C)CCNC(=O)C(=O)c1c(-c2ccccc2)cc2ccccn12,–,–,–,–,·,·,·
CCn1cc(CNCc2cn(-c3ccccc3C)nc2-c2ccc(OC)c(F)c2)cn1,–,–,–,–,·,·,·
CCOC(=O)c1cc(C)sc1/N=C/C1=C(O)CCCC1=O,131,–,–,–,–,–,–
Nc1nc(NCC2CCCO2)nc(Nc2ccc(F)cc2)c1[N+](=O)[O-] (configuration not stated),199,–,–,–,–,–,–
O=C(O)C1Nc2c(C(=O)N3CCOCC3)cccc2C2C=CCC12 (configuration not stated),–,–,–,·,·,·,·
Cc1ccc(Cc2nnc3n(-c4ccccc4)nc(C(=O)c4ccccc4)n3c2=O)cc1,65.0[inhibitor],–,–,–,–,–,–
CSc1nnc(NC(=O)c2cc(=O)c3cc(C)cc(C)c3o2)s1,–,–,–,–,·,·,·
CCN1CCN(Cc2ccc(NC(=O)c3cc(NC(=O)C4=NN(c5ccccc5)C(=O)C4)cc(OC)c3)cc2C(F)(F)F)CC1,–,–,–,–,·,·,·
Oc1c(Cl)cc(Cl)cc1/C=N/Nc1ncc(Br)cn1,138.0,–,–,–,–,–,–
CN(C)CCCN(C(=O)COc1ccc(Cl)cc1)c1nc2ccc(F)cc2s1,–,–,–,–,·,·,·
CCN(CC)c1ccc(NC(=O)c2cccnc2)cc1,–,134.0,–,–,–,–,–
Cc1cccc(C)c1OCC(=O)NNC(=S)NC(=O)C1CC1,–,–,–,–,·,·,·
Cc1cccc2cncc(OCc3nnc(SC(F)F)n3C)c12,73[inhibitor],–,–,–,–,–,–
Cn1c(Cc2cccs2)nnc1SC/C=C/c1ccccc1,–,–,–,–,·,·,·
NC(N)=N/N=C/c1ccccc1,–,–,–,–,·,·,·
CCOc1ccc(/C=C/C(=O)NCc2ccccc2)cc1,137.0,–,–,–,–,–,–
O=C(c1ccc(Cl)cc1)N(Cc1ccco1)C1CCS(=O)(=O)C1 (configuration not stated),2.0[inhibitor],1.0[inhibitor],–,–,–,–,–
COc1ccc(-c2csc(NC(=O)CN3C(=O)CCC3=O)n2)c(OC)c1,142,–,–,–,–,–,–
SMILES,MEKK3 PB1 HTS,MEKK2wt PB1 HTS,MEKK2mut PB1 HTS,Lipid droplet,MEKK2wt confirm,MEKK2mut confirm,MEKK3-MEK5 inh
Cc1ccc(CSc2nnc(-c3ccc(NS(=O)(=O)c4ccccc4)cc3)o2)cc1,21.0[inhibitor],26.0[inhibitor],–,–,–,–,–
COc1ccc(-c2csc(NC(=O)CN3C(=O)CCC3=O)n2)cc1,–,–,–,–,·,·,·
Cc1nn(C)c(Nc2ccc(Br)cc2)c1Br,–,·,271.0,–,–,–,–
C=CCc1c(OC)ccc2c1c(S(=O)(=O)c1ccc(C)cc1)cn2COC,–,–,–,–,·,·,·
c1ccc(-c2nnc(CN3CCCCC3)o2)cc1,–,–,–,–,·,·,·
CCCN(CC(=O)Nc1cc(Cl)cc(Cl)c1)CC(=O)Nc1ccc(F)c(F)c1F,–,165,–,–,–,–,–
CCOC(=O)c1cc2c(=O)n3ccccc3nc2n(C(C)C)c1=NC(=O)c1ccco1,–,–,–,–,·,·,·
N#Cc1ccccc1NC(=O)CSc1cn[nH]n1,–,–,–,–,·,·,·
COc1ccc(C2=NNC(c3cccs3)=Nc3ccc(OC)cc32)cc1,–,–,–,·,·,·,·
CCOC(=O)c1c(NC(=O)CSc2nnc3c(n2)[nH]c2ccccc23)sc2c1CCN(C)C2,–,144.0,–,·,–,–,–
CN(C)/C=N/c1ncc(C(=O)c2ccccc2)s1,–,–,–,–,·,·,·
CCc1ccccc1NC(=O)COc1ccc2c(=O)c(Oc3cc(C)ccc3C)coc2c1,–,–,–,–,·,·,·
CC(C)CCN1CCN(C2CSCCSC2)CC1CCO (configuration not stated),–,–,–,–,·,·,·
CCCCN(CC)CCCNC(=O)c1cc2c(-c3ccc(OC)c(OC)c3)nn(C)c2s1,–,135,–,–,–,–,–
CN(C)c1ccc(/C=C(\C#N)c2ccccn2)cc1,–,–,–,–,·,·,·
CCN(CC)CCCNC(=O)c1cc2c(Cl)nc3ccccc3c2s1,–,152.0,54.0,–,–,–,–
Fc1cccc(Nc2nc(Cl)nc(Cl)n2)c1,3.0[inhibitor],3.0[inhibitor],–,–,–,–,–
Cc1nc(C)c(C(=O)NNS(=O)(=O)c2ccccc2)s1,140,–,–,–,–,–,–
O=C(N/N=C\C=C\c1ccco1)c1cc(-c2ccc3ccccc3c2)n[nH]1,132.0,–,–,–,–,–,–
O=C(Nc1nnc(-c2ccncc2)o1)c1ccccc1F,129.0,–,–,–,–,–,–
CC1CCCCN1CCCNC(=O)CCCN1C(=O)c2cccnc2Sc2ccccc21 (configuration not stated),–,–,–,–,·,·,·
CCOC(=O)c1sc(N)c(C#N)c1CSc1nnc(C2CCCCC2)n1N,0.0[inhibitor],-1.0[inhibitor],–,·,–,–,–
CC(C)(C)C(=O)Cn1nc(Cl)nc1Cl,132.0,–,–,–,–,–,–

# From PubChem BioAssay
